pIC50: −log10 of the molar value. The source made the active and inactive calls. No cut-off for these calls is given here.

The values that follow come from ChEMBL document CHEMBL1795276, “Synthesis and biological testing of novel pyridoisothiazolones as histone acetyltransferase inhibitors” (Bioorg Med Chem, 2011).

The test system of assay [1] is HCT-116. In words: Growth inhibition of human HCT116 cells at 40 uM by CellTiter-96 Aqueous Non-radioactive cell proliferation assay. It counts as functional. As to conditions: read-out: GI. The gist of the method: (§1)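 HCT116 cells were grown in high-glucose DMEM with 10% FBS, 2 mM L-glutamine, 1% non-essential amino acids and penicillin-streptomycin, and seeded at 4000/well. After 24 h, compound or DMSO vehicle was added; triplicates per concentration.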

Assay [2] deals with SK-N-SH. Description: Growth inhibition of human SK-N-SH cells at 40 uM by CellTiter-96 Aqueous Non-radioactive cell proliferation assay. It counts as functional. As to conditions: read-out: GI. A digest of the protocol:
(§2)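 SK-N-SH neuroblastoma cells were grown in low-glucose DMEM with 10% FBS, 2 mM L-glutamine and 1% penicillin-streptomycin, and seeded at 5000/well. Compound or DMSO vehicle was added after 24 h, in triplicate.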

For assay [3], the target named is T1, Histone acetyltransferase KAT2B (Homo sapiens, UniProt Q92831). Description: Inhibition of histone acetylase activity of human recombinant PCAF expressed in Escherichia coli at 50 uM using biotinylated oligopeptide sequences from histone H3 (1-21) substrate by In-vitro time-resolved fluorescence immunosorbent acetyltransferase assay. The gist of the method:
(§3)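 His-tagged human PCAF from E. coli (IPTG induction at 18 °C overnight), purified on Ni-NTA and stored at pH 6.0. Enzyme was preincubated with inhibitor in DMSO for 10 min at 30 °C in HAT buffer pH 7.5 (0.1% BSA, 0.8% Triton X-100, 100 mM HEPES). Reaction on 20 pmol/well biotinylated H3 1–21 bound to a streptavidin plate, with 100 µM acetyl-CoA final, 1 h at 30 °C. Detection with anti-acetylhistone H3 antibody, then Eu-labelled secondary antibody; time-resolved fluorescence at 340/615 nm. IC50 from RFU plotted against log concentration.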
Target sequence in this assay (Q92831 whole entry, looked up): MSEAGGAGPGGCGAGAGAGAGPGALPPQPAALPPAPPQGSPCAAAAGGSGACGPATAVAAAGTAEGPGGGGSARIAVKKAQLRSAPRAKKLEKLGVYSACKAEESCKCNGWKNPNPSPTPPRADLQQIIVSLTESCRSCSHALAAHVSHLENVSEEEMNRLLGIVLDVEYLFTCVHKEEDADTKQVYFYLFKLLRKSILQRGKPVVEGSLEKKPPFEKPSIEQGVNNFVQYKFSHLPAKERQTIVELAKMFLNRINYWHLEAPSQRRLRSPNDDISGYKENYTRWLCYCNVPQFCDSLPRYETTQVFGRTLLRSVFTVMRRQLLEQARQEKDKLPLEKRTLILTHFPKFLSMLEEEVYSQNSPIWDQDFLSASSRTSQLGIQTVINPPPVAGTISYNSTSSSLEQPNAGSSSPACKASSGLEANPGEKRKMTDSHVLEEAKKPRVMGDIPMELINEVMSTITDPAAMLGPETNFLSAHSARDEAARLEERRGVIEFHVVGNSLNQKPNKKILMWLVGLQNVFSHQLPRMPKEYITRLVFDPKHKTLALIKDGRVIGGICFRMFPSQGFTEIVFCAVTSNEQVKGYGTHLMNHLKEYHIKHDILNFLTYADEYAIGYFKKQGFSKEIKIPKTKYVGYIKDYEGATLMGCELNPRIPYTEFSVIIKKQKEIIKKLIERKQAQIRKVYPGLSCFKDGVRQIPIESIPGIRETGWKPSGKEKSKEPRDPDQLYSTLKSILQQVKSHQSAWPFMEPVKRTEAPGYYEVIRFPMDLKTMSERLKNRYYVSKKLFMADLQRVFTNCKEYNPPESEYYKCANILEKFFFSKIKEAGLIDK

Assay [4] addresses T1, Histone acetyltransferase KAT2B. In words: Inhibition of histone acetylase activity of human recombinant PCAF expressed in Escherichia coli at 10 uM using biotinylated oligopeptide sequences from histone H3 (1-21) substrate by In-vitro time-resolved fluorescence immunosorbent acetyltransferase assay. The gist of the method:
as §3
Target sequence in this assay (Q92831 whole entry, looked up): as above

Assay [5] relates to HCT-116. In words: Growth inhibition of human HCT116 cells at 25 uM by CellTiter-96 Aqueous Non-radioactive cell proliferation assay. It counts as functional. As to conditions: read-out: GI. A digest of the protocol:
as §1

Assay [6] relates to SK-N-SH. Description: Growth inhibition of human SK-N-SH cells at 25 uM by CellTiter-96 Aqueous Non-radioactive cell proliferation assay. It counts as functional. As to conditions: read-out: GI. A digest of the protocol:
as §2

The target in assay [7] is T1, Histone acetyltransferase KAT2B. Description: Inhibition of histone acetylase activity of human recombinant PCAF expressed in Escherichia coli at 25 uM using biotinylated oligopeptide sequences from histone H3 (1-21) substrate by In-vitro time-resolved fluorescence immunosorbent acetyltransferase assay. A digest of the protocol:
as §3
Target sequence in this assay (Q92831 whole entry, looked up): as above

Assay [8] has the same target. Description: Inhibition of histone acetylase activity of human recombinant PCAF expressed in Escherichia coli using biotinylated oligopeptide sequences from histone H3 (1-21) substrate by In-vitro time-resolved fluorescence immunosorbent acetyltransferase assay. The gist of the method:
as §3
Target sequence in this assay (Q92831 whole entry): as the sequence (Q92831 whole entry, looked up) above

The subject of assay [9] is SK-N-SH. In words: Growth inhibition of human SK-N-SH cells at 10 uM by CellTiter-96 Aqueous Non-radioactive cell proliferation assay. It counts as functional. As to conditions: read-out: GI. The gist of the method: as §2
In assay [10] the test system is HCT-116. In words: Growth inhibition of human HCT116 cells by CellTiter-96 Aqueous Non-radioactive cell proliferation assay. It counts as functional. The gist of the method:
as §1

Assay [11] concerns SK-N-SH. In words: Growth inhibition of human SK-N-SH cells by CellTiter-96 Aqueous Non-radioactive cell proliferation assay. It counts as functional. The gist of the method:
as §2

The subject of a further assay is MCF7. In words: Growth inhibition of human MCF7 cells by CellTiter-96 Aqueous Non-radioactive cell proliferation assay. It counts as functional. A digest of the protocol:
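MCF-7 cells were grown in RPMI-1640 with 10% FBS, 2 mM L-glutamine and penicillin-streptomycin, and seeded at 5000/well. Compounds or DMSO were added after 24 h; three replicates per concentration.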

Assay [12] deals with SK-N-SH. In words: Growth inhibition of human SK-N-SH cells at 5 to 25 uM incubated for 6 to 72 hrs by CellTiter-96 Aqueous Non-radioactive cell proliferation assay. It counts as functional, cell-based. The gist of the method:
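Time course in SK-N-SH cells (5000/well, low-glucose DMEM with 10% FBS). Compound at 5, 10 or 25 µM was added 24 h after seeding, and growth was followed up to 72 h of incubation by CellTiter 96 AQueous absorbance, relative to DMSO control.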

Assay [13] deals with T1, Histone acetyltransferase KAT2B. Description: Inhibition of histone acetylase activity of human recombinant PCAF expressed in Escherichia coli using biotinylated oligopeptide sequences from histone H4 (2-24) substrate by In-vitro time-resolved fluorescence immunosorbent acetyltransferase assay. A digest of the protocol:
(§4)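 E. coli-expressed His-tagged human PCAF, Ni-NTA purified. Preincubated 10 min at 30 °C with inhibitor (DMSO solution) in HEPES 100 mM pH 7.5 with 0.1% BSA and 0.8% Triton X-100. Substrate was 20 pmol/well biotinylated H4 2–24 on streptavidin wells; 100 µM acetyl-CoA final; incubation steps 1 h at 30 °C. Acetylation read with anti-acetyl-lysine primary antibody and Eu-labelled anti-rabbit secondary, by time-resolved fluorescence at 340/615 nm; IC50 from RFU versus log concentration.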
Target sequence in this assay (Q92831 whole entry): as the sequence (Q92831 whole entry, looked up) above

Assay [14] has the same target. Description: Inhibition of histone acetylase activity of human recombinant PCAF expressed in Escherichia coli using biotinylated oligopeptide sequences from histone H3 (1-21) substrate in presence of 1 mmol/L DTT by In-vitro time-resolved fluorescence immunosorbent acetyltransferase assay.
Target sequence in this assay (Q92831 whole entry, looked up): as above
Assay [15] deals with HCT-116. Description: Growth inhibition of human HCT116 cells at 20 uM by CellTiter-96 Aqueous Non-radioactive cell proliferation assay. It counts as functional. As to conditions: read-out: GI. A digest of the protocol: as §1
The test system of assay [16] is SK-N-SH. In words: Growth inhibition of human SK-N-SH cells at 20 uM by CellTiter-96 Aqueous Non-radioactive cell proliferation assay. It counts as functional. As to conditions: read-out: GI. The gist of the method: as §2
Assay [17] addresses T1, Histone acetyltransferase KAT2B. In words: Inhibition of histone acetylase activity of human recombinant PCAF expressed in Escherichia coli at 50 uM using biotinylated oligopeptide sequences from histone H4 (2-24) substrate by In-vitro time-resolved fluorescence immunosorbent acetyltransferase assay. A digest of the protocol:
as §4
Target sequence in this assay (Q92831 whole entry, looked up): as above

In general, inhibition refers to how much of the control response was suppressed. Consider `O=C(Cn1sc2cc(F)ccc2c1=O)Nc1nc(-c2ccccc2)cs1`, for which the inhibition of growth at 40 µM in the assay with HCT-116 [1] and with SK-N-SH [2] was less than 5% in each case. In addition, the inhibition in [3] was found to be 21%.
`O=c1c2cc([N+](=O)[O-])cnc2sn1-c1ccc(Oc2ccccc2)cc1`: in [4], the inhibition came to 48%. The inhibition of growth at 25 µM with HCT-116 [5] was less than 10%; with SK-N-SH [6], less than 5%.
As for `O=C1/C(=C/c2ccc3c(c2)OCO3)C(=S)SN1Cc1ccco1`, in assay [7], the inhibition was less than 5%.
Usually pIC50 stands for the negative decadic logarithm of the IC50, by convention in mol/L. As to `O=c1c2cccnc2sn1Cc1ccc(Cl)cc1`, the pIC50 in [8] is 4.76. Further, the inhibition of growth at 25 µM in the assay on HCT-116 [5] came out at 97%. The inhibition of growth at 10 µM with SK-N-SH [9] amounted to 20%.
The GI50 is the concentration at which growth is held to half of that of the control. With `Cc1cc(C)c2c(=O)n(CC(=O)Nc3ccc(Cl)cc3)sc2n1`, the figures for the GI50 with HCT-116 [10] and in the assay with SK-N-SH [11] were 35.8 µM and 22.1 µM, respectively. Further, the inhibition in assay [3] was 38%.
Turning to `O=c1c2cccnc2sn1-c1ccc(Br)cc1`, the pIC50 in assay [8] is 5.35.
With `O=c1c2cccnc2sn1-c1ccc(F)cc1`, the negative logarithm of the IC50 (pIC50) in assay [8] is 5.79; in [13] it was 6.14. Besides, in the assay with HCT-116 [5], the inhibition of growth at 25 µM is 28%. Besides, the GI50 in the assay with MCF7 was found to be 37.2 µM; in the assay with SK-N-SH [11], 10.3 µM. In the assay with SK-N-SH [12], the “growth inhibition (GI)” value was “Dose-dependent effect”.
For the compound `O=c1c2cccnc2sn1-c1ccc([N+](=O)[O-])cc1`, the results for the pIC50 in assay [8] and in assay [13] were 5.39 and 5.52, respectively.
In the case of `COc1ccc(-n2sc3ncc([N+](=O)[O-])cc3c2=O)cc1`, the figures for the pIC50 in [8] and in assay [13] were 5.47 and 5.74, respectively. Moreover, the inhibition entry in assay [14] was “inactive”.
As for `O=c1c2cccnc2sn1Cc1ccccc1`, the pIC50 in assay [8] was 4.64.
Consider `COc1ccc(-n2sc3ncc(C)cc3c2=O)cc1`, for which, in assay [8], the pIC50 is 5.19. Further, the inhibition of growth at 25 µM in the assay on HCT-116 [5] came out at 40%. In addition, in the assay on SK-N-SH [11], the GI50 is 12.2 µM.
Consider `O=c1c2cccnc2sn1Cc1ccc(Cl)c(Cl)c1`, for which, in assay [8], the pIC50 is 5.16. Besides, the GI50 in the assay on HCT-116 [10] is 15.8 µM; with SK-N-SH [11], 9.53 µM.
On to `O=c1c2cccnc2sn1-c1ccc(Cl)c(Cl)c1`, for which the values for the inhibition of growth at 20 µM in the assay on HCT-116 [15] and in the assay with SK-N-SH [16] were 56% and 37%, respectively. Besides, the negative-log IC50 (pIC50) in [8] was 5.34. Moreover, in assay [17], the inhibition was determined as 91%.
Consider `O=c1c2cc([N+](=O)[O-])cnc2sn1-c1ccc(Br)cc1`, for which the pIC50 in assay [8] was 5.31; in assay [13], 6.07. Further, the GI50 in the assay with MCF7 was determined as 44.2 µM; in the assay with SK-N-SH [11], 53.5 µM.
Regarding `O=c1c2cccnc2sn1-c1ccc(F)c(F)c1`, the pIC50 in assay [8] is 5.23.
`Cc1cc(C)c2c(=O)n(CC(=O)Nc3ccc(F)cc3C)sc2n1`: the GI50 is 22.6 µM in the assay with HCT-116 [10] and 25.7 µM in the assay with SK-N-SH [11]. The inhibition in assay [3] worked out at 48%.
On to `Cc1ccc(-n2sc3ncccc3c2=O)cc1`, for which the pIC50 in assay [8] was 5.33. Moreover, the inhibition of growth at 25 µM with HCT-116 [5] is 20%. The 50% growth inhibitory concentration (GI50) with SK-N-SH [11] was determined as 6.2 µM. For the same compound, in assay [17], the inhibition was found to be 75%.
Consider `CCCCc1ccc(-n2sc3ncc(-c4ccccc4)cc3c2=O)cc1`, for which the inhibition of growth at 25 µM in the assay with HCT-116 [5] was 33%; in the assay on SK-N-SH [6], 55%. Besides, the inhibition in assay [7] is 49%.
Take `O=C1c2cccnc2S(=O)(=O)N1Cc1ccc(Cl)c(Cl)c1`: in [3], the inhibition was determined as 6%.
Consider `O=c1c2cccnc2sn1Cc1ccc(F)cc1`, for which the pIC50 in assay [8] was 4.06.
